Data set [1] deals with human monocytes (U-937 ATCC CRL-1593.2). Briefly: Cytotoxic activity, MTT assay on U-937 cells. Format: cell-based. As to conditions: 72 h. Summed up:
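Exponential-phase cells at 1 × 10^5 cells/mL in RPMI-1640 with 10% FBS. Test compound (200, 50, 12.5, 3.125 μg/mL) was added in PBS with 0.5% DMSO for 72 h at 37 °C, 5% CO2. MTT was then added for 3 h, the reaction stopped with isopropanol/SDS, and absorbance read at 570 nm. Viability was taken relative to untreated cells, with blank subtraction. LC50 was by probit linear regression. Triplicates, ≥2 independent experiments.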
On the technique in general: Tetrazolium dyes change colour on reduction, which living cells bring about.

Data set [2] concerns intracellular amastigotes of L. panamensis (MHOM/CO/87/UA140-EGFP strain). The data set can be described thus: Antileishmanial activity on intracellular amastigotes, flow cytometry. It is filed as cell-based. Summed up: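 U-937 cells (3 × 10^5 cells/mL, RPMI-1640, 0.1 μg/mL PMA) infected with stationary-phase EGFP-transfected promastigotes at 15:1 for 3 h at 34 °C, then washed. After 24 h, test compound was added at 50, 12.5, 3.125 and 0.78 μg/mL for 72 h at 37 °C, 5% CO2. Amphotericin B served as positive control. Detached cells were read by flow cytometry (488/525 nm, 10,000 events). EC50 was by probit from MFI relative to untreated wells. Triplicates, ≥2 independent experiments.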
(In general: In flow cytometry, cells or beads pass a laser one at a time.)

Data set [3] deals with P. falciparum (3D7 strain). The data set can be described thus: Antiplasmodial activity, LDH assay. Format: cell-based.
The test system of data set [4] is Trypanosoma cruzi (Tulahuen strain transfected with the β-galactosidase gene). The data set can be described thus: Antitrypanosomal activity on intracellular amastigotes, β-galactosidase readout. Format: cell-based. As to conditions: read-out: Trypanosomal CE50; intracellular amastigotes in U-937 cells, 72 h.
Data set [5] is described as follows: Electrochemical measurements. Format: physicochemical. As to conditions: cyclical cathodic and anodic currents, low potential range, ACN, TBAB 0.1 M. Summed up:
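Cyclic voltammetry used a glassy carbon working electrode, Ag/AgCl reference and platinum counter electrode, in acetonitrile with 0.1 M TBAB as supporting electrolyte. The scan ran from −1.5 to 2.5 V at 150 mV/s. p-Quinone was run under the same conditions as experimental control.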

[6] abbreviates: Leishmania panamensis, U-937, 72 h, read-out: Leishmanial CE50.
Setting [7] is: Plasmodium falciparum, 3D7, 72 h, read-out: Plasmodial CE50, 3D7 strain, 72 h.
[8] abbreviates: Leishmania panamensis, read-out: Antileishmanial activity.
Where [9] appears, read: read-out: Leishmanial CE50, intracellular amastigotes in U-937 cells, 72 h.
Where [10] appears, read: read-out: Plasmodial CE50, 3D7 strain, 72 h.

Read-outs that look alike come from different tables or passages of the source.

`O=C1C=CS(=O)(=O)c2c(Br)cccc21` [Compound 6f, 8-Bromo-4H-thiochromen-4-one 1,1-dioxide]: in data set [1], the “Cytotoxicity CL50” value is 318.45 µM. The EC50 in data set [2] (setting [6]) was 149 µM; in data set [3] (setting [7]) it was 82.8 µM.

`O=C1C=CS(=O)(=O)c2c1cccc2-c1cc(C(F)(F)F)cc(C(F)(F)F)c1` [Compound 21c, 8-(3,5-Bis(trifluoromethyl)phenyl)-4H-thiochromen-4-one 1,1-dioxide]: in data set [1], the “Cytotoxicity CL50” value turned out to be 23.20 µM. Also, the figures for the EC50 in data set [2] (setting [6]), in data set [2] (setting [8]) and in data set [3] (setting [7]) were 9.3 µM, 9.3 µM and 71.4 µM, respectively.

On to `O=C1C(Cc2ccccc2Cl)=CS(=O)(=O)c2ccccc21` [Compound 14a, 3-(2-Chlorobenzyl)-4H-thiochromen-4-one 1,1-dioxide], for which the “Cytotoxicity CL50” value in data set [1] came out at 83.61 µM. Besides, the EC50 in data set [2] (setting [6]) is 289 µM; in data set [3] (setting [7]), 71.2 µM.

On to “3-(4-Chlorobenzyl)-4H-thiochromen-4-one 1,1-dioxide [Compound 14c]”, for which the “Cytotoxicity CL50” value in data set [1] was determined as 20.81 µM. Moreover, the EC50 in data set [2] (read-out: Antileishmanial activity, Table 2, own compounds, repeats Table 1) is 18.2 µM; in data set [2] (setting [9]), 18.2 µM; in data set [3] (setting [10]), 46.7 µM; in data set [4] it was 129 µM.

Turning to “6-Phenyl-4H-thiochromen-4-one 1,1-dioxide [Compound 21e]”, in data set [1], the “Cytotoxicity CL50” value is 254.35 µM. The results for the EC50 in data set [2] (setting [9]), in data set [3] (setting [10]) and in data set [4] were 74 µM, 61.4 µM and 735 µM, respectively.

Consider `O=C1C=CS(=O)(=O)c2ccc(Cl)cc21` [Compound 6c, 6-Chloro-4H-thiochromen-4-one 1,1-dioxide], for which, in data set [1], the “Cytotoxicity CL50” value came to 215.05 µM. In addition, in data set [3] (setting [7]), the EC50 amounted to 89.9 µM.

`O=C1C(Cc2ccco2)=CS(=O)(=O)c2ccccc21` [Compound 17a, 3-(Furan-2-yl-methyl)-4H-thiochromen-4-one 1,1-dioxide]: the EC50 was found to be 72.9 µM in data set [2] (setting [6]), 72.9 µM in data set [2] (setting [8]) and 70.2 µM in data set [3] (setting [7]).

On to `O=C1C=CS(=O)(=O)c2ccccc21` [Compound 6a, 4H-Thiochromen-4-one 1,1-dioxide], for which the EC50 in data set [2] (setting [6]) was determined as 137 µM; in data set [3] (setting [7]), 717 µM. In data set [5], the electrochemical behavior result is “unexpected capacitive behavior”.

“6-Phenyl-4H-thiochromen-4-one 1,1-dioxide [Compound 21d]”: the “Cytotoxicity CL50” value in data set [1] amounted to 276.03 µM. Also, the EC50 was found to be 691 µM in data set [2] (setting [9]), 75.4 µM in data set [3] (setting [10]) and 260 µM in data set [4].

Regarding `O=C1C=CS(=O)(=O)c2ccc(Br)cc21` [Compound 6d, 6-Bromo-4H-thiochromen-4-one 1,1-dioxide], the EC50 in data set [2] (setting [6]) amounted to 106 µM; in data set [3] (setting [7]), 71.2 µM.

For the compound `O=C1C=CS(=O)(=O)c2cc(Br)ccc21` [Compound 6e, 7-Bromo-4H-thiochromen-4-one 1,1-dioxide], the “Cytotoxicity CL50” value in data set [1] stood at 252.48 µM. Also, in data set [3] (setting [7]), the EC50 stood at 76.3 µM.

With `O=C1C(Cc2ccc(Cl)cc2)=CS(=O)(=O)c2ccccc21` [Compound 14b, 3-(4-Chlorobenzyl)-4H-thiochromen-4-one 1,1-dioxide], the EC50 came out at 63.6 µM in data set [2] (setting [6]), 63.6 µM in data set [2] (setting [8]) and 50.6 µM in data set [3] (setting [7]).

With `O=C1C(Cc2cccs2)=CS(=O)(=O)c2ccccc21` [Compound 17b, 3-(Thiophen-2-yl-methyl)-4H-thiochromen-4-one 1,1-dioxide], the “Cytotoxicity CL50” value in data set [1] turned out to be 12.70 µM. In addition, the EC50 in data set [2] (setting [6]) turned out to be 16.5 µM; in data set [2] (setting [8]) it was 16.5 µM; in data set [3] (setting [7]) it was 99.3 µM.

On to `O=C1C=CS(=O)(=O)c2cc(-c3cc(C(F)(F)F)cc(C(F)(F)F)c3)ccc21` [Compound 21b, 7-(3,5-Bis(trifluoromethyl)phenyl)-4H-thiochromen-4-one 1,1-dioxide], for which the “Cytotoxicity CL50” value in data set [1] was determined as 49.16 µM. Further, the values for the EC50 in data set [2] (setting [6]) and in data set [3] (setting [7]) were 102 µM and 98.1 µM, respectively.

Turning to `O=C1C=CS(=O)(=O)c2ccc(-c3cc(C(F)(F)F)cc(C(F)(F)F)c3)cc21` [Compound 21a, 6-(3,5-Bis(trifluoromethyl)phenyl) 4 H-thiochromen-4-one 1,1-dioxide], in data set [1], the “Cytotoxicity CL50” value amounted to 83.61 µM. In addition, the figures for the EC50 in data set [2] (setting [6]) and in data set [3] (setting [7]) were 289 µM and 71.2 µM, respectively.

Take `CC1=CC(=O)c2ccccc2S1(=O)=O` [Compound 11a, 2-Methyl-4H-thiochromen-4-one 1,1 dioxide]: the “Cytotoxicity CL50” value in data set [1] amounted to 59.12 µM. Moreover, the EC50 in data set [2] (setting [6]) is 35.6 µM; in data set [3] (setting [7]), 140 µM.

In the case of `O=C1C=CS(=O)(=O)c2ccc(F)cc21` [Compound 6b, 6-Fluoro-4H-thiochromen-4-one 1,1-dioxide], in data set [1], the “Cytotoxicity CL50” value came to 274.83 µM. Moreover, in data set [3] (setting [7]), the EC50 was 111 µM.

Source of the values: PMC10362183 (Heliyon, 2023).
